Source: ChEMBL document CHEMBL2150917, “Lignopurines: a new family of hybrids between cyclolignans and purines. Synthesis and biological evaluation” (2012)
Active and inactive are the calls of the source. The calls are words filed in the database; no cut-off is given here.

Columns and labels:
MDA-MB-231 = experiment: Growth inhibition of human MDA-MB-231 cells after 72 hrs by SRB assay; type: functional; conditions: MDA-MB-231, 72 h
In short: (§1)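 Cells seeded at 5×10^3/well in RPMI and attached for 18 h drug-free. Samples added in DMSO/H2O 3:7 for 72 h exposure. Cells then fixed with cold TCA for 60 min at 4 °C, stained with 0.4% SRB in 1% acetic acid for 10 min, stain solubilized in Tris and read at 490 nm. GI50 from 100×[(T−T0)/(C−T0)]=50; mean of triplicates.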

A549 = experiment: Growth inhibition of human A549 cells after 72 hrs by SRB assay; type: functional; conditions: A549, 72 h; in short: as §1
HT-29 = experiment: Growth inhibition of human HT-29 cells after 72 hrs by SRB assay; type: functional; conditions: HT-29, 72 h; in short: as §1
HeLa [1] = experiment: Induction of cell cycle arrest in human HeLa cells assessed as accumulation at G2/M phase at 1 uM after 24 hrs by propidium iodide staining-based FACS flow cytometry; type: functional
In short: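 Mycoplasma-negative HeLa cells in DMEM with 10% heat-inactivated FCS, 2 mM L-glutamine, penicillin/streptomycin, 37 °C, 5% CO2; exposed to 1 µM for 24 h alongside untreated controls. 3–5×10^5 cells fixed overnight in 70% ethanol at 4 °C, PBS-washed, 1 h with 1 mg/mL RNase A plus 20 µg/mL propidium iodide at room temperature; flow cytometry for % G2/M; three independent experiments.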

HeLa [2] = experiment: Disruption of microtubule network in human HeLa cells at 1 uM after 24 hrs by DAPI staining-based confocal laser scanning microscopy relative to control; type: cell-based
In short: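 HeLa cells in DMEM with 10% heat-inactivated FCS, 2 mM L-glutamine, penicillin/streptomycin, 37 °C, 5% CO2, grown on poly-L-lysine coverslips; 1 µM, 24 h. Fixed in 4% paraformaldehyde in HPEM (pH 6.6), 0.5% Triton X-100 permeabilized, anti-alpha-tubulin mouse mAb (1:150), Cy2 anti-mouse IgG, DAPI nuclei; confocal imaging versus untreated cells; at least three experiments.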

| SMILES | GI50 (MDA-MB-231) [nM] | GI50 (A549) [nM] | GI50 (HT-29) [nM] | Activity (HeLa [1]) | Activity (HeLa [2]) |
| --- | --- | --- | --- | --- | --- |
| COc1cc([C@@H]2c3cc4c(cc3C=C(C=O)[C@H]2C(=O)OCCCCCCBr)OCO4)cc(OC)c1OC | 1800 | 660 | 740 | – | – |
| COc1cc([C@@H]2c3cc4c(cc3C=C(C=O)[C@H]2C(=O)OCCCBr)OCO4)cc(OC)c1OC | 130 | 190 | 140 | – | – |
| COc1cc([C@@H]2c3cc4c(cc3C=C(C=O)[C@H]2C(=O)OCc2ccc(CBr)cc2)OCO4)cc(OC)c1OC | 700 | 85 | 77 | – | – |
| COc1cc(-c2c(C(=O)OCCCn3cnc4c(Cl)ncnc43)c(C=O)cc3cc4c(cc23)OCO4)cc(OC)c1OC | 5000 | 2000 | 2100 | Active | Active |
| COc1cc([C@@H]2c3cc4c(cc3[C@H](O)[C@@H](CO)[C@H]2C(=O)OCCCCCCBr)OCO4)cc(OC)c1OC | 350 | 250 | 160 | – | – |
| CCC/N=C/C1=Cc2cc3c(cc2[C@@H](c2cc(OC)c(OC)c(OC)c2)[C@@H]1C(=O)OCc1ccc(Cn2cnc4c(Cl)ncnc42)cc1)OCO3 | 740 | 59 | 90 | – | – |
| CCCNCC1=Cc2cc3c(cc2[C@@H](c2cc(OC)c(OC)c(OC)c2)[C@@H]1C(=O)OCc1ccc(Cn2cnc4c(Cl)ncnc42)cc1)OCO3 | 1300 | 580 | 630 | – | – |
| COc1cc([C@@H]2c3cc4c(cc3[C@@H](O[C@@H]3O[C@@H]5CO[C@@H](C)O[C@H]5[C@H](O)[C@H]3O)[C@H]3COC(=O)[C@H]23)OCO4)cc(OC)c1O [ETOPOSIDE] | 7200 | 2200 | 9400 | – | – |
| COC(=O)[C@@H]1C(C=O)=Cc2cc3c(cc2[C@H]1c1cc(OC)c(OC)c(OC)c1)OCO3 [PODOPHYLLIC ALDEHYDE] | 200 | 60 | 39 | – | – |
| COc1cc([C@@H]2c3cc4c(cc3[C@H](O)[C@@H](CO)[C@H]2C(=O)OCCCBr)OCO4)cc(OC)c1OC | 160 | 140 | 140 | – | – |

The next lines start with results.

| GI50 (MDA-MB-231) [nM] | GI50 (A549) [nM] | GI50 (HT-29) [nM] | SMILES | Activity (HeLa [1]) | Activity (HeLa [2]) |
| --- | --- | --- | --- | --- | --- |
| 3100 | 400 | 770 | COc1cc([C@@H]2c3cc4c(cc3C=C(C=O)[C@H]2C(=O)OCCCCCCn2cnc3c(Cl)ncnc32)OCO4)cc(OC)c1OC | Active | Active |
| 2400 | 750 | 910 | COc1cc([C@@H]2c3cc4c(cc3C=C(C=O)[C@H]2C(=O)OCCCn2cnc3c(Cl)ncnc32)OCO4)cc(OC)c1OC | Active | Active |
| 2400 | 310 | 530 | COc1cc([C@@H]2c3cc4c(cc3C=C(C=O)[C@H]2C(=O)OCCCCCCn2cnc3cncnc32)OCO4)cc(OC)c1OC | Active | Active |
| 3500 | 2300 | 2200 | CCCNCC1=Cc2cc3c(cc2[C@@H](c2cc(OC)c(OC)c(OC)c2)[C@@H]1C(=O)OCCCCCCn1cnc2c(Cl)ncnc21)OCO3 | – | – |
| 7700 | 790 | 710 | COc1cc([C@@H]2c3cc4c(cc3C=C(C=O)[C@H]2C(=O)OCCCn2cnc3cncnc32)OCO4)cc(OC)c1OC | Active | Active |
| 810 | 29 | 51 | COc1cc([C@@H]2c3cc4c(cc3C=C(C=O)[C@H]2C(=O)OCc2ccc(Cn3cnc5c(Cl)ncnc53)cc2)OCO4)cc(OC)c1OC | Active | Active |
| 3700 | 1200 | 1700 | COc1cc([C@@H]2c3cc4c(cc3C=C(C=O)[C@H]2C(=O)OCCCCCCn2cnc3ncnc(Cl)c32)OCO4)cc(OC)c1OC | Active | Active |
| 5100 | 1200 | 1200 | CCCNc1ncnc2c1ncn2CCCCCCOC(=O)[C@@H]1C(C=O)=Cc2cc3c(cc2[C@H]1c1cc(OC)c(OC)c(OC)c1)OCO3 | Active | Active |
